Key:
[1] = tested on: NICD-expressing vascular structures; assay: NICD/CD31 immunohistochemistry of tumor blood vessels; type: in vivo, human
Notch pathway components = type: in vivo, human; conditions: enhancing tissue compared to areas of intact BBB, after 7 days
Summary of the method: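 After 7 days of daily test compound (last dose 2–3 h pre-resection), tumor was sampled separately from contrast-enhancing and non-enhancing regions, defined by intraoperative MRI. Notch pathway transcripts were quantified by real-time PCR, normalized to 18S (n=6). Mean±SEM; unpaired Student's t-tests.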

[2] = tested on: tumor blood perfusion and vascular permeability; assay: DCE-perfusion MRI before and after 7 days of RO4929097; type: in vivo, human; conditions: after 7 days of RO4929097
Summary of the method: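 Dynamic contrast-enhanced perfusion MRI in glioma patients before and after 7 days of daily test compound given before resection. Read-outs were relative fractional plasma volume (Vp) for blood perfusion and volume transfer coefficient between plasma and extravascular extracellular space (K^trans) for vascular permeability. Values given as mean±SEM; significance by unpaired Student's t-test.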

[3] = type: in vivo, human
Hes1 = conditions: cited from earlier work
[4] = tested on: Notch gene targets, angiogenesis and mesenchymal genes; assay: RNA-Ampliseq gene expression profiling of matched and recurrent tumors; type: in vivo, human
Summary of the method: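 RNA sequencing on FFPE tumor tissue. Samples were matched archival pre-treatment tissue and tissue resected after the initial 7 days of daily test compound. A further set was recurrent tumors resected at repeat surgery from patients kept on the test compound (with temozolomide) until the day of surgery (n=7).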

glioblastoma explants [5] = assay: Organotypic tumor explants: Ki-67 immunofluorescent staining; type: cell-based, human; conditions: RO4929097 1 µM, 10 days in vitro; n=4
Summary of the method: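 Fresh tumor tissue from patients resected on study was grown as 3-D organotypic explants. Established explants were treated with the test compound alone. Proliferation was read by Ki-67 immunofluorescent staining and counting of Ki-67+ nuclei before and after treatment (n=4). Mean±SEM; unpaired Student's t-test.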

[6] = tested on: Notch intracellular domain (NICD); assay: NICD immunohistochemistry of tumor cells in matched glioblastoma tissue; type: in vivo, human; conditions: after presurgical 7-day treatment; before 21.9 ± 5.4 %; n=6
Summary of the method: (§1)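 Tumor sections taken before and after 7 days of daily test compound were immunostained; the last dose was given 2–3 h before resection. NICD used an anti-NICD antibody. At least 1,000 cells counted per marker, with morphometry by image analysis. Ki-67 values were also grouped by patient survival (n=7). Mean±SEM; unpaired Student's t-tests.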

GSC-like CD133+ cells = assay: Organotypic tumor explants: FACS analysis of CD133+ cells; type: cell-based, human; conditions: RO4929097 alone; n=5
[7] = tested on: tumor cells proliferation (Ki-67); assay: Ki-67 immunohistochemistry of matched pre- and post-treatment tumor tissue; type: in vivo, human
Summary of the method: as §1

[8] = Phase I 3+3 dose escalation of RO4929097 with RT and temozolomide: toxicity; type: in vivo, human
glioblastoma explants [9] = assay: Organotypic tumor explants: CellTiter Glo Luminescent Assay; type: cell-based, human; conditions: triple combination RT+temozolomide+RO4929097; n=5
[10] = Plasma pharmacokinetics of RO4929097; type: in vivo, human; conditions: 10, 15, 20 mg, with temozolomide 75mg/m2
Summary of the method: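 Daily test compound at 10, 15 or 20 mg, combined with temozolomide 75 mg/m² and 150 mg/m². Plasma levels measured by HPLC-MS/MS. […] Reported as mean ±SD.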

[11] = after RO4929097, survival cut-off 14 months
[12] = second surgery after prolonged course (mean 181 days)

For `CC(C)(C(=O)NCC(F)(F)C(F)(F)F)C(=O)N[C@@H]1C(=O)Nc2ccccc2-c2ccccc21` [RO4929097], the microvascular density ([1]; Pre vs Post vs PostPP) was “no significant change”, the “NICD expression on vascular structures, better survival group” value [1, 11] was 22.5 ± 5.0% and the “NICD expression on vascular structures, poor survival group” value [1, 11] was 43.8 ± 9.0%. For the same molecule, the “NICD-expressing vascular structures (Post)” value ([1]; at 7 days of RO4929097, Pre 67.6 ± 5.2 %, percent of total blood vessels) was 30.0 ± 9.0%, the “NICD-expressing vascular structures (PostPP)” value ([1]; at recurrence after prolonged treatment, Pre 67.6 ± 5.2 %) was 24.2 ± 5.2% and the “Hes1 mRNA levels” value (Notch pathway components) was “remained unchanged”. For the same molecule, the “mRNA of Notch receptors (Notch 2, 3 and 4)” value (Notch pathway components) was “significant upregulation”, the “mRNA of downstream effector Hes5” value (Notch pathway components) was “suppression” and the “mRNA of DLL1, DLL3 and Jag2 ligands” value (Notch pathway components; n=6) was “significant downregulation”. The “mean K^trans after treatment” value ([2]; baseline 0.05± 0.01) was 0.03 ± 0.01 min⁻¹, the “mean Vp ratio after drug exposure” value ([2]; baseline 9.34± 2.4, p<0.05, 8 patients) was 3.92± 0.9 and the “tumor drug level, enhancing tissue” value ([3]; after 7 days of RO4929097, at surgery, disrupted BBB, mean ± SEM) was 0.73 ± 0.13 µM. For the same molecule, the “tumor drug level, non-enhancing tissue” value ([3]; after 7 days of RO4929097, at surgery, intact BBB, mean ± SEM) was 0.33 ± 0.04 µM, the “drug level in non-enhancing tumor tissue, specimen M09” value ([3]; repeat surgery, prolonged RO4929097 use, single specimen) was ~ 1.3 µM and the “tumor drug concentration, enhancing areas” value [3, 12] was 0.77 ± 0.19 µM. The “tumor drug concentration, non-enhancing areas” value [3, 12] was 0.71 ± 0.24 µM, the “average tissue drug level, favorable survival group” value ([3]; tumor tissue, survival cut-off 14 months) was 0.15 ± 0.03 µM and the “average tissue drug level, poor survival group” value ([3]; tumor tissue, survival cut-off 14 months, p=0.36 vs favorable) was 0.19 ± 0.05 µM. The “concentration from which target genes (e.g. Hes1) are reduced dose-dependently” value (Hes1) was no less than 0.1 µM, the “mesenchymal-associated genes C/EBPB and STAT3” value ([4]; after presurgical 7-day RO4929097 treatment phase) was “downregulated” and the “expression of primary Notch gene targets Hes5, Hey1 and Hey2” value ([4]; mostly recurrence group with prolonged therapy, not statistically significant) was “trend towards downregulation”. For the same molecule, the “angiogenesis markers PECAM (CD31), angiopoetins and VEGFA” value ([4]; recurrent tumors under prolonged RO4929097 therapy) was “upregulation”, the “proliferation (Ki-67 quantification) in explants” value (glioblastoma explants [5]) was “significant decrease in proliferation” and the “NICD-positive tumor cells after treatment” value [6] was 5.1 ± 1.3%. For the same molecule, the “proportion of CD133+ cells in explants” value (GSC-like CD133+ cells) was “significant decrease”, the “Ki-67, poor survival group” value ([7]; after 7 days of RO4929097, baseline 15.0 ± 2.3 %) was 20.4 ± 2.2% and the “Ki-67, favorable survival subgroup” value ([7]; after 7 days of RO4929097, baseline 37.3 ± 10.7 %) was 8.5 ± 3.2%. For the same molecule, the “Ki-67 proliferation marker after treatment” value ([7]; after 7 days of RO treatment, before 27.7 ± 7.3 %, n=7) was 13.6 ± 3.1%, the QTc prolongation [8] was “no significant QTc prolongation” and the treatment-related deaths [8] was “no treatment-related deaths”. For the same molecule, the “recommended phase 2 dose (RP2D)” value ([8]; daily) was 20 mg, the “decrease in tumor cell viability compared to control untreated explants” value (glioblastoma explants [9]) was roughly 60% and the “mean Cmax and AUC24 for the initial dose” value [10] was “increased as the dose was escalated”.
